Measurements reported in ChEMBL document CHEMBL1135918, “Gold(III) complexes with bipyridyl ligands: solution chemistry, cytotoxicity, and DNA binding properties” (J Med Chem, 2002).

Experiments:
Type in all cases: functional, cell-based
A2780 [1] = experiment: Inhibitory effect of Gold(III) complex, [Au(bipy-H)(OH)]-[PF6] on growth of cisplatin-sensitive A2780/S human tumor cell lines
Method in brief: (§1)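 Human ovarian carcinoma cells (A2780/S; A2780/R derived from it by repeated 1 h weekly exposure to 50 µM; SKOV3) grown exponentially in RPMI1640 with 10% FCS and antibiotics at 37 °C, 5% CO2. Drugs dissolved in sterile bidistilled water, 72 h exposure, growth measured by sulforhodamine B assay. IC50 is the concentration inhibiting growth by 50% versus control.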

A2780 [2] = experiment: Inhibitory effect of Gold(III) complex, [Au(bipy-H)(OH)]-[PF6] on growth of cisplatin-resistant A2780/R human tumor cell lines; method in brief: as §1
CCRF-CEM [3] = experiment: Inhibitory effect of Gold(III) complex, [Au(bipy-H)(OH)]-[PF6] on growth of cisplatin-resistant CCRF-CEM/R human tumor cell lines
Method in brief: (§2)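 Human T-lymphoblastoid leukemia CCRF-CEM/S cells, and CCRF-CEM/R cells selected by continuous exposure to rising cisplatin and kept in 10 µM cisplatin. Exponentially growing cells in RPMI1640 with 10% FCS and antibiotics at 37 °C, 5% CO2. Water-dissolved drugs applied for 72 h, growth read by Coulter counter cell counting. IC50 is 50% growth inhibition versus control.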

CCRF-CEM [4] = experiment: Inhibitory effect of Gold(III) complex, [Au(bipy-H)(OH)]-[PF6] on growth of cisplatin-sensitive CCRF-CEM/S human tumor cell lines; method in brief: as §2
SK-OV-3 [5] = experiment: Inhibitory effect of Gold(III) complex, [Au(bipy-H)(OH)]-[PF6] on growth of cisplatin-resistant SKOV3 human tumor cell lines; method in brief: as §1
A2780 [6] = experiment: Inhibitory effect of Gold(III) complex, 2,2' bipy on growth of cisplatin-sensitive A2780/S human tumor cell lines; method in brief: as §1
SK-OV-3 [7] = experiment: Inhibitory effect of Gold(III) complex, 2,2' bipy on growth of cisplatin-resistant SKOV3 human tumor cell lines; method in brief: as §1
CCRF-CEM [8] = experiment: Inhibitory effect of Gold(III) complex, 2,2' bipy on growth of cisplatin-resistant CCRF-CEM/R human tumor cell lines; method in brief: as §2
A2780 [9] = experiment: Inhibitory effect of Gold(III) complex, 2,2' bipy on growth of cisplatin-resistant A2780/R human tumor cell lines; method in brief: as §1
CCRF-CEM [10] = experiment: Inhibitory effect of Gold(III) complex, 2,2' bipy on growth of cisplatin-sensitive CCRF-CEM/S human tumor cell lines; method in brief: as §2
A2780 [11] = experiment: Inhibitory effect of Gold(III) complex, CDDP on growth of cisplatin-resistant A2780/R human tumor cell lines; method in brief: as §1
CCRF-CEM [12] = experiment: Inhibitory effect of Gold(III) complex, CDDP on growth of cisplatin-sensitive CCRF-CEM/S human tumor cell lines; method in brief: as §2
SK-OV-3 [13] = experiment: Inhibitory effect of Gold(III) complex, CDDP on growth of cisplatin-resistant SKOV3 human tumor cell lines; method in brief: as §1
A2780 [14] = experiment: Inhibitory effect of Gold(III) complex, CDDP on growth of cisplatin-sensitive A2780/S human tumor cell lines; method in brief: as §1
CCRF-CEM [15] = experiment: Inhibitory effect of Gold(III) complex, CDDP on growth of cisplatin-resistant CCRF-CEM/R human tumor cell lines; method in brief: as §2
CCRF-CEM [16] = experiment: Inhibitory effect of Gold(III) complex, [Au(bipy)-(OH)2]-[PF6] on growth of cisplatin-sensitive CCRF-CEM/S human tumor cell lines; method in brief: as §2
A2780 [17] = experiment: Inhibitory effect of Gold(III) complex, [Au(bipy)-(OH)2]-[PF6] on growth of cisplatin-sensitive A2780/S human tumor cell lines; method in brief: as §1
CCRF-CEM [18] = experiment: Inhibitory effect of Gold(III) complex, [Au(bipy)-(OH)2]-[PF6] on growth of cisplatin-resistant CCRF-CEM/R human tumor cell lines; method in brief: as §2
SK-OV-3 [19] = experiment: Inhibitory effect of Gold(III) complex, [Au(bipy)-(OH)2]-[PF6] on growth of cisplatin-resistant SKOV3 human tumor cell lines; method in brief: as §1
A2780 [20] = experiment: Inhibitory effect of Gold(III) complex, [Au(bipy)-(OH)2]-[PF6] on growth of cisplatin-resistant A2780/R human tumor cell lines; method in brief: as §1

8,8-dimethyl-8,12b-dihydro-7b,12c-diazoniabenzo[a]aceanthrylen-12b-ol(gold(III)complex) with Phosphorous hexa fluoride
IC50 (A2780 [1]): 3.3 µM
IC50 (A2780 [2]): 8.2 µM
IC50 (CCRF-CEM [3]): 51.2 µM
IC50 (CCRF-CEM [4]): 11.9 µM
IC50 (SK-OV-3 [5]): 13.3 µM

c1ccc(-c2ccccn2)nc1 [DIPYRIDYL]
IC50 (A2780 [6]): > 20 µM
IC50 (SK-OV-3 [7]): 41.3 µM
IC50 (CCRF-CEM [8]): 61.7 µM
IC50 (A2780 [9]): 44.8 µM
IC50 (CCRF-CEM [10]): 51.9 µM

CISPLATIN
IC50 (A2780 [11]): 15.3 µM
IC50 (CCRF-CEM [12]): 1000 nM
IC50 (SK-OV-3 [13]): 21.6 µM
IC50 (A2780 [14]): 1300 nM
IC50 (CCRF-CEM [15]): 14.1 µM

pyrido[1',2':3,4]imidazo[1,5-a]pyridinediium-6,6-diol(gold(III)complex) with Phosphorous hexa fluoride
IC50 (CCRF-CEM [16]): 52.9 µM
IC50 (A2780 [17]): 8.8 µM
IC50 (CCRF-CEM [18]): 58.6 µM
IC50 (SK-OV-3 [19]): 34.4 µM
IC50 (A2780 [20]): 24.1 µM
